In data set [1] the test system is Rattus norvegicus. Briefly: Effect on glomerular filtration rate in Wistar rat assessed as change in creatinine excretion at 30 mg/kg, po relative to vehicle-treated control. The class given is functional, organism-based. Also noted: dose 30 mg/kg. A digest of the protocol:
(§1)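 Male Wistar rats dosed po at 30 mg kg⁻¹ day⁻¹. Urine collected over 6 h before and after treatment. Bradykinin measured by commercial RIA; creatinine excretion also determined. Mean ± SEM, n = 9-10; paired t test.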

The subject of data set [2] is Mus musculus. Kind of data set: Toxicity in B6.129P2-ApoE/J mouse assessed as body weight at 100 mg/kg, po administered QD after 4 weeks (reference value: 30.48 0.52 g). The format is organism-based. Also noted: dose 100 mg/kg, route oral. The following applies: in vivo, 672 h.
Data set [3] relates to Rattus norvegicus. Briefly: Cardioprotective activity against ventricular ischemia/reperfusion in Wistar rat assessed as duration of burst-pacing-induced atrial fibrillation at 30 mg/kg, po administered QD after 3 months (reference value: 25.00 18.09 s). The class given is functional, Cardiac atrium.
For data set [4], the system named is Rattus norvegicus. Kind of data set: Antihypertensive activity in Wistar rat assessed as increase in bradykinin level in urine at 30 mg/kg, po relative to vehicle-treated control. The format is functional. A digest of the protocol: as §1
The test system of data set [5] is Mus musculus. Briefly: Cardioprotective activity against angiotensin 2-induced cardiac hypertrophy in B6.129P2-ApoE/J mouse assessed as left ventricular wet weight at 100 mg/kg, po administered QD after 4 weeks (reference value: 182.03 […]). The format is functional, Heart left ventricle.
In another data set the target is CYP3A4 (Homo sapiens, UniProt P08684). Briefly: Induction of CYP3A4 relative to control. The class given is ADME. The following applies: human.
A short description of data set [6]: AUC (0 to infinity) in Sprague-Dawley rat plasma at 10 mg/kg, po. The format is ADME, organism-based. Also noted: time infinity, dose 10 mg/kg, route oral. A digest of the protocol:
(§2)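 Male Sprague-Dawley rats; single oral 10 mg/kg in glycofurol 75 (19%)/Cremophor RH40 (6%)/water (75%). Plasma and heart sampled at eight time points over 24 h, three animals per time point, nonserial design. Heart homogenized with water (2 g per 1 g tissue). Concentrations measured by LC-MS/MS with a structurally related internal standard; AUC(0-inf) taken from plasma concentration-time curves.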

The test system of data set [7] is Rattus norvegicus. Briefly: Antihypertensive activity in Wistar rat assessed as bradykinin-dependent diuresis at 10 mg/kg, iv administered as bolus measured as urine flow rate (reference value: 11.6 uL/min). The format is functional. A digest of the protocol:
(§3)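 Anesthetized male Wistar rats prepared with urethane, carotid/jugular cannulae, continuous albumin-saline infusion and ureteral urine collection. Compound given as iv bolus at 10 mg/kg, alone or with HOE140 0.5 mg/kg iv. Urine volume measured over five successive 20 min periods; two-way ANOVA with Bonferroni post-tests, p < 0.05.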

Data set [8] deals with Mus musculus. Kind of data set: Cardioprotective activity against angiotensin 2-induced cardiac hypertrophy in B6.129P2-ApoE/J mouse assessed as left ventricular end diastolic pressure at 100 mg/kg, po administered QD after 4 weeks (reference value: 15.49 1.95 mmHg). The format is functional, Heart left ventricle.
The target in a further data set is Neprilysin (Homo sapiens, UniProt P08473). Briefly: Inhibition of human recombinant NEP using Mca-RPPGFSAFK(Dnp)-OH as substrate incubated for 15 mins prior to substrate addition measured after 20 to 30 mins by fluorimetric analysis. A digest of the protocol: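 Recombinant human NEP and inhibitor preincubated 15 min at room temperature in reaction buffer, then substrate added. Fluorescence read after 20-30 min at room temperature. % inhibition and IC50 calculated against internal high and low controls.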

Data set [9] deals with Mus musculus. Kind of data set: Cardioprotective activity against angiotensin 2-induced cardiac hypertrophy in B6.129P2-ApoE/J mouse assessed as left ventricular end systolic pressure at 100 mg/kg, po administered QD after 4 weeks (reference value: 139.36 9.79 mmHg). The format is functional, Heart left ventricle.
The nature of data set [10]: Cmax in Sprague-Dawley rat heart at 10 mg/kg, po. The class given is ADME, organism-based. Also noted: dose 10 mg/kg, route oral. A digest of the protocol:
as §2

Data set [11] concerns Mus musculus. Kind of data set: Ratio of left ventricular wet weight to body weight in B6.129P2-ApoE/J mouse at 100 mg/kg, po administered QD after 4 weeks (reference value: 5.99 0.28 mg/g). The format is functional.
Data set [12] can be described thus: AUC (0 to infinity) in Sprague-Dawley rat heart at 10 mg/kg, po. The format is ADME, organism-based. Also noted: time infinity, dose 10 mg/kg, route oral. A digest of the protocol: as §2
Data set [13] is described as follows: Cmax in Sprague-Dawley rat plasma at 10 mg/kg, po. The class given is ADME, organism-based. Also noted: dose 10 mg/kg, route oral. A digest of the protocol: as §2
In data set [14] the target is T1, Lysosomal protective protein (Homo sapiens, UniProt P10619).
T1 sequence (P10619 whole entry): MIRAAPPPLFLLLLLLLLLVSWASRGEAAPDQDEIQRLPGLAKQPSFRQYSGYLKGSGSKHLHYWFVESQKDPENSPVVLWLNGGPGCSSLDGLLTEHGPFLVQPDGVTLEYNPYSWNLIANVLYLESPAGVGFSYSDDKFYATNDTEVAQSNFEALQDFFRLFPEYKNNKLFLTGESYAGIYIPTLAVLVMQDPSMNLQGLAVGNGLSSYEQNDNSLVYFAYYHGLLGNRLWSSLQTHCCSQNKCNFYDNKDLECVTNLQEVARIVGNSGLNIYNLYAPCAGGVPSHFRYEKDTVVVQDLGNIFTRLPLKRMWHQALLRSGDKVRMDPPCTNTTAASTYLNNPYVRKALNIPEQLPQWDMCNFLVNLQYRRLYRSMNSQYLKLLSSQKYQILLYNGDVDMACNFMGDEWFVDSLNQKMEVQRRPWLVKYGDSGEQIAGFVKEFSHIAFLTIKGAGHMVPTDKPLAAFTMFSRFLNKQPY
Kind of data set: Inhibition of human recombinant Myc-His10-tagged cathepsin A expressed in baculovirus infected Sf9 cells using BodipyFL labeled bradykinin as substrate incubated for 15 mins prior to substrate addition measured after 15 mins by fluorimetric analysis.

Data set [15] relates to Mus musculus. Briefly: Cardioprotective activity against angiotensin 2-induced cardiac hypertrophy in B6.129P2-ApoE/J mouse assessed as mean arterial pressure at 100 mg/kg, po administered QD after 4 weeks (reference value: 99.03 6.82 mmHg). The format is functional, Heart.
For data set [16], the system named is Mus musculus. Kind of data set: Cardioprotective activity against angiotensin 2-induced cardiac hypertrophy in B6.129P2-ApoE/J mouse assessed as ejection fraction at 100 mg/kg, po administered QD after 4 weeks (reference value: 51.14 2.49 %). The class given is functional, Heart.
Data set [17] deals with Rattus norvegicus. Briefly: Antihypertensive activity in Wistar rat assessed as bradykinin-dependent diuresis at 10 mg/kg, iv administered as bolus measured as urine flow rate in presence of HOE140 (reference value: 11.6 uL/min). The class given is functional. A digest of the protocol:
as §3

Data set [18] concerns the target Cathepsin A (Homo sapiens). Briefly: Inhibition of cathepsin A.
In data set [19] the test system is Rattus norvegicus. Briefly: Antihypertensive activity in Wistar rat assessed as bradykinin-dependent diuresis at 1 mg/kg, iv administered as bolus measured as urine flow rate (reference value: 11.6 uL/min). The class given is functional.
Data set [20] has as its system Mus musculus. Kind of data set: Cardioprotective activity against angiotensin 2-induced cardiac hypertrophy in B6.129P2-ApoE/J mouse assessed as heart rate at 100 mg/kg, po administered QD after 4 weeks (reference value: 403.23 7.98 bpm). The class given is functional.
The test system of data set [21] is Mus musculus. Kind of data set: Cardioprotective activity against angiotensin 2-induced cardiac hypertrophy in B6.129P2-ApoE/J mouse assessed as left ventricular relaxation time at 100 mg/kg, po administered QD after 4 weeks (reference value: 8.73 0.41 ms). The class given is functional, Heart left ventricle.
Another data set deals with Salmonella typhimurium. Briefly: Genotoxicity against Salmonella typhimurium by AMES test. The class given is toxicity, organism-based. The settings on record: salmonella enterica subsp. enterica serovar typhimurium.
Data set [22] is described as follows: Genotoxicity in micronucleus.
The nature of data set [23]: Solubility of the compound. The format is physicochemical.
Data set [24] is described as follows: Lipophilicity, log D of the compound. The class given is physicochemical. The following applies: octanol/water.
A short description of data set [25]: Drug metabolism in rat liver microsomes. The class given is ADME, Microsome. The following applies: read-out: Drug metabolism. In general terms: Liver microsomes are vesicles of endoplasmic reticulum, rich in cytochrome P450 enzymes.
Data set [26] deals with Voltage-gated inwardly rectifying potassium channel KCNH2 (Homo sapiens, UniProt Q12809). Briefly: Inhibition of human ERG.
Data set [27] can be described thus: Drug metabolism in human liver microsomes. The format is ADME, Microsome. The following applies: read-out: Drug metabolism.
A short description of data set [28]: Oral bioavailability in Sprague-Dawley rat at 10 mg/kg. The class given is ADME, organism-based. The following applies: in vivo.

The source made the active and inactive calls. No cut-off for these calls is given here.

Sequence of CYP3A4 (P08684 whole entry): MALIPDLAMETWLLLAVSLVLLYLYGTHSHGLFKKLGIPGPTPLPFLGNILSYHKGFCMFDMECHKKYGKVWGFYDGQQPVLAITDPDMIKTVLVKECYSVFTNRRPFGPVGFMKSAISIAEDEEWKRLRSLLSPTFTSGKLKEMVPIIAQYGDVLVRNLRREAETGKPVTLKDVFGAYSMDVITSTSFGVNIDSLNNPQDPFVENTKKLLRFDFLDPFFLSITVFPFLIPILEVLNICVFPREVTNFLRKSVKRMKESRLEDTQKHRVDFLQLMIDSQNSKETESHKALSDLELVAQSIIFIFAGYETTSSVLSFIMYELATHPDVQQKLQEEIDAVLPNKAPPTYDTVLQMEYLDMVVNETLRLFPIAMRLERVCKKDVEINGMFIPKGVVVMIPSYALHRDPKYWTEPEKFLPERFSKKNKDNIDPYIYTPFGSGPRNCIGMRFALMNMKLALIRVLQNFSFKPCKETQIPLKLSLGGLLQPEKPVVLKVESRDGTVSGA
Sequence of Neprilysin (P08473 whole entry): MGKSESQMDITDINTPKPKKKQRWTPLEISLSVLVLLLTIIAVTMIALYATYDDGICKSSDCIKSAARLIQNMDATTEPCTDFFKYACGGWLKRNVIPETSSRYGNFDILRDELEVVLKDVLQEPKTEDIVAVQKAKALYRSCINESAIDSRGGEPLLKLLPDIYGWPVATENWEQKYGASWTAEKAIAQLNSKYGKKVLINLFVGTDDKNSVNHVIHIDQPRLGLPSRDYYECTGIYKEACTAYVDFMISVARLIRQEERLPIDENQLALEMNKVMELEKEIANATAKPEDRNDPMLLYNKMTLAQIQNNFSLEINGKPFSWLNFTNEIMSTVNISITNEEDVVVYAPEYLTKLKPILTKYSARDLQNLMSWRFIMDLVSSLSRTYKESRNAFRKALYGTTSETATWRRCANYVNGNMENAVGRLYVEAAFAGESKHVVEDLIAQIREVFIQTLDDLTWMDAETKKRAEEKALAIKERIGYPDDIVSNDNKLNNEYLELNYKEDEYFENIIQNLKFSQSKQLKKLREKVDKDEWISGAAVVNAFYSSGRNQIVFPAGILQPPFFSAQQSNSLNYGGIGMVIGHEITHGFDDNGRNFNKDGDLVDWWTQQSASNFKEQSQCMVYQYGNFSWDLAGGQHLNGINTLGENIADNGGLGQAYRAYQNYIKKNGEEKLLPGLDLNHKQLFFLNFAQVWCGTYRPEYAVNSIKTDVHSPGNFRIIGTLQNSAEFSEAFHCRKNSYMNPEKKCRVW
Sequence of Voltage-gated inwardly rectifying potassium channel KCNH2 (Q12809 whole entry): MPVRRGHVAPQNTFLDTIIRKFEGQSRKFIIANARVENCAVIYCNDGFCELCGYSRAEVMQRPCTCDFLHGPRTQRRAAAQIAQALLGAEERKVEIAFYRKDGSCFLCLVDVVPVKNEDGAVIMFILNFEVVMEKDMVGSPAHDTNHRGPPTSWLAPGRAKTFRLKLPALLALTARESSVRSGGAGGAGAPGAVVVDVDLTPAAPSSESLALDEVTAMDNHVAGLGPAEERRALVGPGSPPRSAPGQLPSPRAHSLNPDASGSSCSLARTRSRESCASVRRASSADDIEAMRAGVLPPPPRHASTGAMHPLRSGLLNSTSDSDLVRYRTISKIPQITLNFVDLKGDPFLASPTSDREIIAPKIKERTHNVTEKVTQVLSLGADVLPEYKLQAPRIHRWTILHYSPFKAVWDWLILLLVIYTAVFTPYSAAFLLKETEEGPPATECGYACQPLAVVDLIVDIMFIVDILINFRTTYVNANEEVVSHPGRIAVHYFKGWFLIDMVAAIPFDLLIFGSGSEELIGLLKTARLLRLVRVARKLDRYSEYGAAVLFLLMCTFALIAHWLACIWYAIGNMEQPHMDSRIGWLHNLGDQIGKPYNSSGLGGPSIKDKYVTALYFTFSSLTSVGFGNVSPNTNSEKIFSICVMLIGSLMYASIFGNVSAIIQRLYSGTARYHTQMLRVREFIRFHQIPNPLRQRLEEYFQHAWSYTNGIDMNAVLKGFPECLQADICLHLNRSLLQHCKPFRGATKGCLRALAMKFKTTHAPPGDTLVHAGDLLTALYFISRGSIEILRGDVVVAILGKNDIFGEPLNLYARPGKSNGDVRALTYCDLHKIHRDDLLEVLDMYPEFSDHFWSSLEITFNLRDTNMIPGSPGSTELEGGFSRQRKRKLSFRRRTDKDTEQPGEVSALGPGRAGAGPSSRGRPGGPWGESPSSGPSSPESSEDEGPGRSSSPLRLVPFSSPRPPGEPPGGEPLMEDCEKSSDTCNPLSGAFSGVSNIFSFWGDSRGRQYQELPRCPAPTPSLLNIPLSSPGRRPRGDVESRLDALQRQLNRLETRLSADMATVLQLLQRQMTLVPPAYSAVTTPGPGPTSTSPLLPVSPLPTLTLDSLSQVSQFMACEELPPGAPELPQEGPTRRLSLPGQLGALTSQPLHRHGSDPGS

Consider `COc1cc(C(=O)N[C@@H](CC(=O)O)c2ccccc2C)nn1-c1ccccc1F`, for which the result in the data set with Rattus norvegicus [1] was inactive. Moreover, the Activity in the data set with Mus musculus [2] came to 29.63 g; in the data set with Mus musculus [5], 142.69 mg; in the data set with Rattus norvegicus [7] it was 18.3 µL/min; in the data set with Mus musculus [8], 8.32 mmHg; with Mus musculus [9] it was 129.95 mmHg; with Mus musculus [15], 95.88 mmHg. The Activity in the data set on Mus musculus [16] amounted to 57.89%; in the data set on Rattus norvegicus [17], 15.3 µL/min; with Rattus norvegicus [19], 14.3 µL/min; in the data set on Mus musculus [20], 407.11 bpm. Moreover, the Time amounted to 0.69 s in the data set on Rattus norvegicus [3] and 7.05 ms in the data set with Mus musculus [21]. The “fold change (FC)” value with Rattus norvegicus [4] is listed as 2. Besides, the Emax on CYP3A4 was determined as 9%. Moreover, the AUC(0-inf) in [6] was 130000 ng·h/mL; in data set [12] it was 16000 ng·h/mL. The IC50 at Neprilysin came out at 1.9 µM; in data set [14], 0.026 µM; in data set [18], 0.026 µM. Moreover, the figures for the Cmax in data set [10] and in data set [13] were 3720 ng/mL and 22200 ng/mL, respectively. Besides, the Ratio in the data set with Mus musculus [11] is 4.84 mg/g.

In the case of `Cc1ccccc1[C@H](CC(=O)O)NC(=O)c1cc(=O)n(-c2ccccc2F)[nH]1`, the Activity entry (in the data set on Salmonella typhimurium; in data set [22]) was “Non-toxic” throughout. In addition, the solubility in data set [23] was > 180 µg/mL. On CYP3A4, this molecule showed a maximal effect (Emax) of 0%. The inhibition entry on Neprilysin was “Active”. Moreover, the logD in data set [24] was -0.16. Further, the metabolised in data set [25] and in data set [27] was 10% throughout. In addition, the IC50 in data set [26] is > 10 µM. For the same molecule, the bioavailability in data set [28] is < 5%.

Broadly, the Emax is the size of the effect at its maximum, as opposed to the concentration needed. One may read the AUC(0-inf) as the area under the concentration-time curve extrapolated to infinity. As a reminder, the IC50 is the concentration that gives 50% inhibition. A word on the Cmax: it is the maximum level reached in the sampled fluid or tissue. A word on the solubility: it is the dissolved amount per volume that the medium holds. A lower solubility goes with little dissolved substance. A word on the logD: it is the decadic logarithm of the distribution of all forms, ionised or not, between an organic phase and buffer at a given pH. Usually bioavailability stands for dose-corrected exposure relative to a reference, in per cent. Higher therefore signals good availability.

The values are drawn from ChEMBL document CHEMBL2169867, “Novel β-amino acid derivatives as inhibitors of cathepsin A” (J Med Chem, 2012).
